Measurements published in ChEMBL document CHEMBL4428077, “Synthesis and Biological Evaluation of N-((1-(4-(Sulfonyl)piperazin-1-yl)cycloalkyl)methyl)benzamide Inhibitors of Glycine Transporter-1” (J Med Chem, 2016).

Experiments:
[1] = Toxicity in Sprague-Dawley rat assessed as gross behavioral abnormality at 1 to 10 mg/kg, po qd for 5 days; type: organism-based; settings: in vivo, 120 h
Procedure, shortened: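 Drug-naive Sprague–Dawley rats (n = 5/group) were dosed orally once daily for 5 days at 1.6, 4.8 or 16.1 μmol/kg in 5% Solutol/20% Captisol in 25 mM PBS, pH 2.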

[2] = Drug level in Sprague-Dawley rat plasma at 10 mg/kg, po qd for 5 days measured 2 hrs post last dose by LC-MS/MS analysis; type: ADME, organism-based
Procedure, shortened: (§1)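 Drug-naive Sprague−Dawley rats (n = 5/group) were dosed orally once daily for 5 days in 5% Solutol plus 20% Captisol in 25 mM PBS, pH 2, and sacrificed 2 h after the last dose. Drug was measured in CSF, brain and plasma; mean ± SEM.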

[3] = Drug level in Sprague-Dawley rat CSF at 3 mg/kg, po qd for 5 days measured 2 hrs post last dose by LC-MS/MS analysis; type: ADME, organism-based, Cerebrospinal fluid; settings: read-out: Drug uptake; procedure, shortened: as §1
[4] = Drug level in Sprague-Dawley rat brain at 100 mg/kg, po measured 2 hrs post dose by LC-MS/MS analysis; type: ADME, organism-based; settings: read-out: Drug uptake
Procedure, shortened: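 Drug-naive Sprague−Dawley rats (n = 4−5/group) were dosed orally once in 5% Solutol plus 20% Captisol in 25 mM PBS, pH 2, and euthanized 2 h later by CO₂. CSF was drawn from the cisterna magna. Drug was measured in CSF, brain and plasma; data as mean ± SEM.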

[5] = Drug level in Sprague-Dawley rat CSF at 10 mg/kg, po qd for 5 days measured 2 hrs post last dose by LC-MS/MS analysis; type: ADME, organism-based, Cerebrospinal fluid; settings: read-out: Drug uptake; procedure, shortened: as §1
[6] = Drug level in Sprague-Dawley rat plasma at 3 mg/kg, po qd for 5 days measured 2 hrs post last dose by LC-MS/MS analysis; type: ADME, organism-based; procedure, shortened: as §1
Rattus norvegicus = assay: In vivo inhibition of glycine transporter-1 in Sprague-Dawley rat assessed as CSF glycine level at 30 mg/kg, po measured 2 hrs post dose by LC-MS/MS analysis relative to control; type: functional; design: scale not given: the % may be the effect or the level left
Procedure, shortened: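 Drug-naive Sprague-Dawley rats, n = 5 per group, given acute oral doses of 0.4-160.9 μmol/kg (0.3-100 mg/kg). Vehicle was Solutol 5% in 20% Captisol / 25 mM PBS, pH 2. Killed 2 h post-dose. CSF glycine was quantified by LC-MS/MS with a deuterated-glycine standard and expressed as % vehicle control, mean ± SEM. Two-way ANOVA with Tukey test.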

[7] = Drug level in Sprague-Dawley rat brain at 10 mg/kg, po qd for 5 days measured 2 hrs post last dose by LC-MS/MS analysis; type: ADME, organism-based; settings: read-out: Drug uptake; procedure, shortened: as §1
[8] = Tmax in cynomolgus monkey plasma at 5 mg/kg, po by LC-MS/MS analysis; type: ADME, organism-based, Macaca fascicularis
Procedure, shortened: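 Three female cynomolgus monkeys per group, single dose: IV 1.5 μmol/kg in 5% DMSO/10% Solutol in saline, pH 6.5 (2 mL/kg), or PO 7.8 μmol/kg in 5% Solutol in 20% Captisol, 25 mM PBS, pH 2 (5 mL/kg). Parameters come from plasma concentration–time data; mean ± SD.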

[9] = Ratio of drug level in CSF to unbound plasma concentration in Sprague-Dawley rat at 3 to 10 mg/kg, po measured 2 hrs post dose by LC-MS/MS analysis; type: ADME, organism-based; settings: in vivo
Procedure, shortened: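 Drug-naive male Sprague–Dawley rats (n = 4–5/group) were dosed orally in 5% Solutol/10% Captisol in 25 mM PBS, pH 2, and euthanized by CO2 2 h post-dose. CSF (50–100 μL) was taken from the cisterna magna, and brain and plasma were collected; drug was measured in each matrix. Quantitation limit 1.0 ng/mL.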

[10] = Cmax in cynomolgus monkey plasma at 5 mg/kg, po by LC-MS/MS analysis; type: ADME, organism-based, Macaca fascicularis; design: dose 5 mg/kg, route oral
Procedure, shortened: (§2)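 Single-dose PK in female cynomolgus monkeys, n = 3 per group: 1.5 μmol/kg IV in 5% DMSO/10% Solutol in saline, pH 6.5 (2 mL/kg), or 7.8 μmol/kg PO in 5% Solutol in 20% Captisol, 25 mM PBS, pH 2 (5 mL/kg). Plasma parameters reported as mean ± SD.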

[11] = Drug level in cynomolgus monkey CSF at 10 mg/kg, po measured at 2 hrs post dose by LC-MS/MS analysis; type: ADME, organism-based, Macaca fascicularis, Cerebrospinal fluid; settings: read-out: Drug uptake
Procedure, shortened: (§3)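 Cynomolgus monkeys (n = 3/group) fitted with subcutaneous CSF ports were dosed orally at 0.4−15.7 μmol/kg in 5% Solutol plus 20% Captisol in 25 mM PBS, pH 2. CSF (about 0.30 mL) and blood were sampled predose and at 0.5, 1, 2, 3, 4, 8, 12 and 24 h. Quantitation limit 1.0 ng/mL; mean ± SD.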

[12] = molecular target: Voltage-gated inwardly rectifying potassium channel KCNH2 (Homo sapiens, UniProt Q12809); assay: Inhibition of human ERG channel expressed in HEK293 cells by patch clamp assay; type: cell-based
Chain of Voltage-gated inwardly rectifying potassium channel KCNH2 (Q12809 whole entry): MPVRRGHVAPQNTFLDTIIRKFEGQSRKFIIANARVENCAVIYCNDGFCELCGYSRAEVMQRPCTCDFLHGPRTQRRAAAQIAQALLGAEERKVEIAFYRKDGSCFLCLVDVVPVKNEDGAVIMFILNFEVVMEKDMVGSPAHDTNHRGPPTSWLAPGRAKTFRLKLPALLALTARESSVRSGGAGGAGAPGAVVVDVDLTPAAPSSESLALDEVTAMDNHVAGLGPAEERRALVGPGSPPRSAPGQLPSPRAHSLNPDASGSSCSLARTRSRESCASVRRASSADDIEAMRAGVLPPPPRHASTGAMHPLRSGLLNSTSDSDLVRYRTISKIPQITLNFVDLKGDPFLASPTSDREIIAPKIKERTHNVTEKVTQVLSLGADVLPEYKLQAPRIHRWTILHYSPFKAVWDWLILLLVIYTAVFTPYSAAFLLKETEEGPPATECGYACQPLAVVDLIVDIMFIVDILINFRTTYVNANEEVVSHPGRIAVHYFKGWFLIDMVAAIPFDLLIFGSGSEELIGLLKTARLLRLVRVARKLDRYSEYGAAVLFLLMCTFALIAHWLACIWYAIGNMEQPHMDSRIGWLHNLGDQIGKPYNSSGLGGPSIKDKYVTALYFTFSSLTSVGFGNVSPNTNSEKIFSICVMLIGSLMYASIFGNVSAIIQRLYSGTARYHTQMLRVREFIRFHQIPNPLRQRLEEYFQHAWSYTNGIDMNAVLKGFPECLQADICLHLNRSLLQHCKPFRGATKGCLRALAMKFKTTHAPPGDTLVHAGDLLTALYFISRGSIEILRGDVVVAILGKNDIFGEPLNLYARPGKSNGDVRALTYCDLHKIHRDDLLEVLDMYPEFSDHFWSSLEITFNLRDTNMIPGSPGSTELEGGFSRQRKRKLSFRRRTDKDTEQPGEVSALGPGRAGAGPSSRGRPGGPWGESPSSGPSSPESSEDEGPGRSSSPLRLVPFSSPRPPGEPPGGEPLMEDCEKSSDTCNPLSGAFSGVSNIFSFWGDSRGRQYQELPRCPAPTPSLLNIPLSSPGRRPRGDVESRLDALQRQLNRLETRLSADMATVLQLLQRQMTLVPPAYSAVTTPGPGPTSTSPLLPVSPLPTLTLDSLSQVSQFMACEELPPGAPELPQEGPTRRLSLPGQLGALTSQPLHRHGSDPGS
Procedure, shortened: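 PatchXpress patch-clamp on HEK293 cells stably expressing hERG. Five-point concentration-response, n = 3.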

[13] = Drug level in cynomolgus monkey plasma at 10 mg/kg, po measured at 1 hr post dose by LC-MS/MS analysis; type: ADME, organism-based, Macaca fascicularis; procedure, shortened: as §3
[14] = Drug level in cynomolgus monkey plasma at 10 mg/kg, po measured at 8 hrs post dose by LC-MS/MS analysis; type: ADME, organism-based, Macaca fascicularis
[15] = Drug level in cynomolgus monkey plasma at 10 mg/kg, po measured at 2 hrs post dose by LC-MS/MS analysis; type: ADME, organism-based, Macaca fascicularis; procedure, shortened: as §3
[16] = Apparent permeability from basolateral to apical side in human Caco2 cells; type: ADME, cell-based; settings: Caco-2
Procedure, shortened: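 Caco-2 monolayer permeability measured in both the A-to-B and B-to-A directions and reported as P_app (×10⁻⁶ cm/s).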

[17] = Intrinsic clearance in human; type: ADME
[18] = Drug level in cynomolgus monkey plasma at 3 mg/kg, po measured at 2 hrs post dose by LC-MS/MS analysis; type: ADME, organism-based, Macaca fascicularis
[19] = Apparent terminal half life in cynomolgus monkey plasma at 1 mg/kg, iv or 5 mg/kg, po by LC-MS/MS analysis; type: ADME, organism-based, Macaca fascicularis; settings: read-out: betat1/2(app) (converted); procedure, shortened: as §2
[20] = Drug level in cynomolgus monkey plasma at 3 mg/kg, po measured at 12 hrs post dose by LC-MS/MS analysis; type: ADME, organism-based, Macaca fascicularis
[21] = Total clearance in Sprague-Dawley rat at 10 mg/kg, po or 2 mg/kg, iv administered as single dose measured up to 24 hrs post dose by LC-MS/MS analysis; type: ADME, organism-based; settings: in vivo
Procedure, shortened: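 Groups of three drug-naive adult male Sprague–Dawley rats, single dose: IV 3.1 μmol/kg in 5% DMSO/10% Solutol in saline (5 mL/kg), or PO 15.7 μmol/kg in 5% Solutol/10% Captisol in 25 mM PBS adjusted to pH 2 with HCl. Plasma concentration–time data give the parameters; mean ± SD.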

[22] = Oral bioavailability in Sprague-Dawley rat at 10 mg/kg administered as single dose measured up to 24 hrs post dose by LC-MS/MS analysis; type: ADME, organism-based; settings: in vivo
Procedure, shortened: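 Male Sprague-Dawley rats, n = 3 per group. Dosing was 3.1 μmol/kg IV (5% DMSO / 10% Solutol in saline, 5 mL/kg) and 15.7 μmol/kg PO (5% Solutol / 10% Captisol in 25 mM PBS, pH 2). F = (AUC_INF,po × Dose_iv)/(AUC_INF,iv × Dose_po). Mean ± SD.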

In the case of Cl.Cn1cc(S(=O)(=O)N2CCN(C3(CNC(=O)c4ccc(C(F)(F)F)cc4Cl)CCC(F)(F)CC3)CC2)nn1, the Activity [1] is reported as “Non-Toxic”, the concentration at 2 h [2] is reported as 237 nM and the concentration at 2 h [3] is reported as 1.1 nM. It also gave a concentration at 2 h [4] of 46.3 nM, a concentration at 2 h [5] of 1.9 nM and a concentration at 2 h [6] of 122 nM. For the same compound, the Activity (Rattus norvegicus) was 317.2% and the concentration at 2 h [7] was 69.4 nM.

With CC(NC(=O)c1ccc(C(F)(F)F)cc1Cl)C1(N2CCN(S(=O)(=O)c3cn(C)nn3)CC2)CCC(F)(F)CC1.Cl (single isomer, unassigned; (+)) the Tmax [8] was 1.67 h, the Ratio [9] was > 0.1 and the Cmax [10] was 105 ng/mL. For the same compound, the concentration at 2 h [11] was 11.3 ng/mL, the IC50 [12] was 20.2 µM and the concentration at 1 h [13] was 203 ng/mL. It also gave a concentration at 8 h [14] of 156 ng/mL, a concentration at 2 h [15] of 222 ng/mL and a Papp B→A [16] of 47.4 ×10⁻⁶ cm/s. The CL [17] was 4 microL/ml/min, the concentration at 2 h [18] was 3.6 ng/mL and the half-life [19] was 6.27 h. The concentration at 12 h [20] was < 1 ng/mL, the clearance [21] was 23.3 mL/min/kg and the bioavailability [22] was 27.2%.
